Experimental findings from ChEMBL document CHEMBL3091373, “Phenylspirodrimanes with anti-HIV activity from the sponge-derived fungus Stachybotrys chartarum MXH-X73” (J Nat Prod, 2013) are described below.

The term EC50 denotes the concentration needed to bring the measured effect to its halfway point.

The subject of one data set is HEK-293T. The data set is described as follows: Cytotoxicity against human 293T cells at 10 uM after 48 hrs. It counts as cell-based. An outline of the steps:
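293T cells at the anti-HIV assay culture conditions (seeded 6 × 10^4 cells/well the day before), compound in DMSO incubated 48 h without virus; viability read with a cell proliferation assay kit.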

The subject of data set [1] is Human immunodeficiency virus 1. The data set is described as follows: Antiviral activity against wild-type HIV-1 infected in human 293T cells co-transfected with VSVG protein assessed as inhibition of viral-replication incubated 15 mins prior to viral-infection measured after 48 hrs by luciferase reporter gene assay. Format: functional, organism-based. The conditions noted are these: Human immunodeficiency virus 1, HEK-293T. In a few lines: (§1)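 VSV-G-pseudotyped single-cycle HIV made by Ca3(PO4)2 co-transfection of 293T cells with env-deficient pNL4-3.luc.R-E- (wild-type or RT mutant) vector; medium changed 16 h post-transfection, supernatant harvested at 48 h, filtered, diluted to 0.2 ng p24/mL. Target 293T cells seeded 6 × 10^4/well the day before; compounds in DMSO added 15 min pre-infection; luciferase of lysates read 48 h post-infection.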
On the technique in general: A reporter such as luciferase makes a cellular process visible.

For data set [2], the system named is Human immunodeficiency virus 1. The data set is described as follows: Antiviral activity against HIV-1 expressing reverse transcriptase K103N/V108I double mutant infected in human 293T cells co-transfected with VSVG protein assessed as inhibition of viral-replication incubated 15 mins prior to viral-infection measured after 48 hrs by luciferase reporter gene assay. It counts as functional, organism-based. The note with it: Human immunodeficiency virus 1, HEK-293T. An outline of the steps:
as §1

For data set [3], the system named is Human immunodeficiency virus 1. Put plainly: Antiviral activity against HIV-1 expressing reverse transcriptase K103N/P225H double mutant infected in human 293T cells co-transfected with VSVG protein assessed as inhibition of viral-replication incubated 15 mins prior to viral-infection measured after 48 hrs by luciferase reporter gene assay. Format: functional, organism-based. The conditions noted are these: Human immunodeficiency virus 1, HEK-293T. In a few lines:
as §1

The test system of data set [4] is Human immunodeficiency virus 1. The data set is described as follows: Antiviral activity against HIV-1 expressing reverse transcriptase K103N mutant infected in human 293T cells co-transfected with VSVG protein assessed as inhibition of viral-replication incubated 15 mins prior to viral-infection measured after 48 hrs by luciferase reporter gene assay. Format: functional, organism-based. The note with it: Human immunodeficiency virus 1, HEK-293T. In a few lines: as §1

Data set [5] has as its system Human immunodeficiency virus 1. Put plainly: Antiviral activity against HIV-1 expressing reverse transcriptase K103N/G190A double mutant infected in human 293T cells co-transfected with VSVG protein assessed as inhibition of viral-replication incubated 15 mins prior to viral-infection measured after 48 hrs by luciferase reporter gene assay. Format: functional, organism-based. The note with it: Human immunodeficiency virus 1, HEK-293T. An outline of the steps:
as §1

Data set [6] has as its system Human immunodeficiency virus 1. The data set is described as follows: Antiviral activity against HIV-1 expressing reverse transcriptase L100I/K103N double mutant infected in human 293T cells co-transfected with VSVG protein assessed as inhibition of viral-replication incubated 15 mins prior to viral-infection measured after 48 hrs by luciferase reporter gene assay. Format: functional, organism-based. The note with it: Human immunodeficiency virus 1, HEK-293T. In a few lines:
as §1

Data set [7] relates to Human immunodeficiency virus 1. The data set is described as follows: Antiviral activity against wild-type HIV-1 infected in HEK293T cells co-transfected with VSVG protein assessed as time required for 50% failure of viral replication at 10 uM by luciferase reporter gene assay. Format: functional, HEK-293T. An outline of the steps: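 Time-of-addition run: HEK 293T cells seeded 6 × 10^4/well, held overnight at 37 °C, then infected with VSVG/HIV-wt pseudoparticles (t = 0 at particle addition). Compounds added at a final 10 μM at 0, 2, 4, 6, 8, 10, 12, 14 or 16 h. Cells lysed 48 h post-infection and luciferase activity measured.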

Data set [8] has as its system Human immunodeficiency virus 1. The data set is described as follows: Ratio of EC50 for HIV-1 expressing reverse transcriptase K103N/V108I double mutant to EC50 for wild-type HIV-1. Format: functional. In a few lines:
(§2)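 Fold change, computed as the EC50 against each VSV-G-pseudotyped NNRTI-resistant RT-mutant HIV-1 divided by the EC50 against wild-type pseudovirus. Both EC50s come from the 293T single-cycle luciferase infection assay, with compound added 15 min before infection and read at 48 h.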

Data set [9] has as its system Human immunodeficiency virus 1. The data set is described as follows: Ratio of EC50 for HIV-1 expressing reverse transcriptase K103N/P225H double mutant to EC50 for wild-type HIV-1. Format: functional. In a few lines:
as §2

The subject of data set [10] is Human immunodeficiency virus 1. The data set is described as follows: Ratio of EC50 for HIV-1 expressing reverse transcriptase L100I/K103N double mutant to EC50 for wild-type HIV-1. Format: functional. An outline of the steps: as §2
In data set [11] the test system is Human immunodeficiency virus 1. The data set is described as follows: Ratio of EC50 for HIV-1 expressing reverse transcriptase K103N/G190A double mutant to EC50 for wild-type HIV-1. It counts as functional. In a few lines:
as §2

The target of data set [12] is Human immunodeficiency virus type 1 reverse transcriptase (Human immunodeficiency virus 1) (UniProt Q72547). The data set is described as follows: (§3) Inhibition of HIV-1 reverse transcriptase after 1 hr by spectrophotometry. An outline of the steps: (§4)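 RNA-dependent DNA polymerase activity. Started with reverse transcriptase, 1 h at 37 °C. Product captured on streptavidin plate 1 h at 37 °C, TMB 15 min, stopped with H2SO4, OD450. Dose-response EC50.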

Data set [13] deals with Human immunodeficiency virus type 1 reverse transcriptase (Human immunodeficiency virus 1, UniProt Q72547). Described as §3. An outline of the steps: as §4
The test system of data set [14] is Human immunodeficiency virus 1. The data set is described as follows: Ratio of EC50 for HIV-1 expressing reverse transcriptase K103N mutant to EC50 for wild-type HIV-1. It counts as functional. In a few lines:
as §2

Regarding `COC(=O)CC[C@@H](C(=O)O)N1Cc2c(cc(O)c3c2O[C@]2(C3)[C@H](C)CC[C@H]3C(C)(C)[C@H](O)CC[C@@]32C)C1=O`, in the data set with HEK-293T, the Activity entry is recorded as “Non-toxic”.

Consider `Cc1cc(O)c2c(c1C=O)O[C@]1(C2)[C@H](C)CC[C@H]2C(C)(C)[C@H](O)CC[C@@]21C`, for which the Activity entry with HEK-293T is recorded as “Non-toxic”.

On to `C[C@@H]1CC[C@H]2C(C)(C)[C@H](O)CC[C@]2(C)[C@@]12Cc1c(O)cc(CO)c(C=O)c1O2`, for which the Activity entry in the data set on HEK-293T was “Non-toxic”.

Turning to `C[C@@H]1CC[C@H]2C(C)(C)[C@H](O)CC[C@]2(C)[C@@]12Cc1c(O)cc3c(c1O2)CN([C@@H](CCC(=O)O)C(=O)O)C3=O`, in the data set with HEK-293T, the Activity entry is “Non-toxic”.

`C[C@@H]1CC[C@H]2C(C)(C)[C@H](O)CC[C@]2(C)[C@@]12Cc1c(O)cc3c(c1O2)CN(CCCCN1Cc2c(cc(O)c4c2O[C@]2(C4)[C@H](C)CC[C@H]4C(C)(C)[C@H](O)CC[C@@]42C)C1=O)C3=O`: the Activity entry in the data set on HEK-293T was “Non-toxic”.

As for `C[C@@H]1CC[C@H]2C(C)(C)[C@H](O)C(O)C[C@]2(C)[C@@]12Cc1c(O)cc(CO)c(C=O)c1O2` (some centres undefined), in the data set with HEK-293T, the Activity result is “Non-toxic”.

For `COC(=O)[C@H](CCC(=O)O)N1Cc2c(cc(O)c3c2O[C@]2(C3)[C@H](C)CC[C@H]3C(C)(C)[C@H](O)CC[C@@]32C)C1=O`, the Activity result in the data set with HEK-293T is on record as “Non-toxic”.

As to `Cc1ccnc2c1NC(=O)c1cccnc1N2C1CC1` [NEVIRAPINE], the EC50 in [1] came to 0.023 µM; in data set [2], 7.5 µM; in [3], 23.3 µM; in data set [4] it was 2.3 µM; in data set [5], 51.9 µM; in data set [6], 3.3 µM.

For `Cc1nnc(C(=O)NC(C)(C)c2nc(C(=O)NCc3ccc(F)cc3)c(O)c(=O)n2C)o1`, the Time in [7] is 17.78 h.

In the case of `Cc1cn([C@H]2C[C@H](N=[N+]=[N-])[C@@H](CO)O2)c(=O)[nH]c1=O` [ZIDOVUDINE], the Time in data set [7] is 11.59 h.

`O=C1Nc2ccc(Cl)cc2[C@@](C#CC2CC2)(C(F)(F)F)O1` [EFAVIRENZ]: in data set [7], the Time turned out to be 13.06 h.

On to `C[C@@H]1CC[C@H]2C(C)(C)[C@H](O)[C@H](O)C[C@]2(C)[C@@]12Cc1c(O)cc(CO[C@H]3O[C@H](CO)[C@@H](O)[C@H](O)[C@H]3O)c(C=O)c1O2`, for which the Activity entry in the data set on HEK-293T is recorded as “Non-toxic”.

Consider `C[C@@H]1CC[C@H]2C(C)(C)[C@H](O)CC[C@]2(C)[C@@]12Cc1c(O)cc(CO[C@H]3O[C@H](CO)[C@@H](O)[C@H](O)[C@H]3O)c(C=O)c1O2`, for which the Activity entry in the data set with HEK-293T was “Non-toxic”.

With `CC(=O)CN1Cc2c(cc(O)c3c2O[C@]2(C3)[C@H](C)CC[C@H]3C(C)(C)[C@H](O)CC[C@@]32C)C1=O`, the EC50 in [1] stood at 8.4 µM; in data set [2], 13.3 µM; in data set [3], 6.2 µM; in data set [4] it was 7 µM; in data set [13] it was 50 µM; in data set [5], 14.2 µM. For the same compound, the EC50 in [6] was 23.8 µM. Besides, the “Ratio EC50” value was determined as 1.6 in data set [8]; 0.7 in data set [9]; 2.8 in data set [10]; 1.7 in data set [11]; 0.8 in [14]. The Activity entry in the data set with HEK-293T is on record as “Non-toxic”. Moreover, in [12], the inhibition entry is “Dose-dependent effect”. For the same compound, in data set [7], the Time came out at 12.66 h.

On to `C[C@@H]1CC[C@H]2C(C)(C)[C@H](O)CC[C@]2(C)[C@@]12Cc1c(O)cc3c(c1O2)CN(CCCCCN1Cc2c(cc(O)c4c2O[C@]2(C4)[C@H](C)CC[C@H]4C(C)(C)[C@H](O)CC[C@@]42C)C1=O)C3=O`, for which, in the data set on HEK-293T, the Activity entry is “Non-toxic”.
